# The list is not random: actives were taken first. Their share in the collection is about 2.7%.
# MC4R barr agon: agonists of human melanocortin 4 receptor (MC4R) beta-arrestin; U2OS MC4R beta-arrestin complementation, luminescence; percent of melanotan II response, DMSO zero; 0.98% of 360,000 active; AID 540308; P32245; activation, % at 8.9 µM;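 active means activation above a per-plate cutoff, the mean activation of sample wells on that plate plus 3 SD, cut at about 8% in these data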
# Target sequence (P32245 whole entry, looked up): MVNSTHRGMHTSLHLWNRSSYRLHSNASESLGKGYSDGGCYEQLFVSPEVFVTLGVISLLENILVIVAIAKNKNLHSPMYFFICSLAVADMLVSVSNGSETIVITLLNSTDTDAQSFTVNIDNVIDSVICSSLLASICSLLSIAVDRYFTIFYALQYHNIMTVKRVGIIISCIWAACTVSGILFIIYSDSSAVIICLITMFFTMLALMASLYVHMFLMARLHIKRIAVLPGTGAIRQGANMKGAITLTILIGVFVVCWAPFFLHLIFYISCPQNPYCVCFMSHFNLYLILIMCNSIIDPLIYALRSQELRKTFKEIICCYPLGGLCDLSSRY
# NR2E3 ag-1: agonists of human nuclear receptor NR2E3; Q9Y5X4; inhibition of corepressor binding, % at 4.78 µM; GST-NR2E3/biotin-RetCOR TR-FRET, 1536-well; 0.12% of 320,000 active; AID 2300;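 active means percent inhibition above the cutoff of mean plus 3 SD of all tested compounds, set per screening campaign, cut at about 20% in these data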;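 further: 0% = DMSO wells and 100% = biotin wells as full block of FRET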
#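 system = GST-tagged NR2E3 plus biotinylated RetCOR corepressor | input = 1.35 nM GST-NR2E3 | also added = 7 nM biotin-RetCOR | schedule = 5 h incubation at 4 °C | measured by = TR-FRET with europium anti-GST and streptavidin-D2, 340 nm excitation | read-out = percent loss of FRET ratio relative to control wells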
# MC4R antagonist: blocks human MC4R cAMP signaling; 0.48% of 360,000 active; MC4R-expressing cells, MTII-stimulated cAMP, LANCE TR-FRET; P32245; inhibition, % at 6.5 µM;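 active means inhibition above its plate's cutoff, the mean of tested wells on that plate plus 3 SD, cut at about 29% in these data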;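 further: 0% = Melanotan II alone and 100% = Melanotan II plus saturating MCL0020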
#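 System: U2OS cells stably expressing human melanocortin 4 receptor (MC4R). Reagent: Melanotan II challenge after compound preincubation. Doses: 6.5 µM. Times: 30-min compound, 1-h challenge, 1-h detection, room temperature. Measured by: TR-FRET with Eu-cAMP and labeled anti-cAMP, 671 nm. Replicates: singlicate.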
# NR1D1 modulator: Rev-erb alpha (human) modulation. activity, % at 10 µM. 0.79% of 370,000 active. Rev-erbα–FITC-DNA binding, fluorescence polarization, 90 min;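 active means activity above about 14%, limit read from the data; passing the limit was not always enough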;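 further: 0% = DMSO wells with 35 nM protein and 100% = DMSO wells with 750 nM protein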
# NR2E3 ag-2: activates human NR2E3 receptor | 0.35% of 360,000 active | AID 602229 | CHO-S Gal4-NCOR/VP16-NR2E3 two-hybrid, luciferase | inhibition of corepressor binding, % at 3.98 µM | Q9Y5X4;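 active means inhibition above the mean of all tested compounds plus 3 SD, cut at about 70% in these data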;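 further: 0% = DMSO with NR2E3 transfected cells and 100% = cells lacking NR2E3 construct; higher means lower luciferase signal from less NR2E3 corepressor binding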
# PG9 Ab binder: PG9 antibody binding by small molecule; 0.43% of 360,000 active; TR-FRET gp120-PG9 antibody binding; inhibition, % at 6.7 µM; in the data active means inhibition above about 8.5%
# MC4R barr conf: human MC4R beta-arrestin agonism confirmation. shares compounds with MC4R barr agon. U2OS MC4R beta-arrestin recruitment, luminescence; scaled DMSO 0%, Melanotan II 100%. 31% of 2,400 active. activation, % at 8.9 µM;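 active means mean activation across replicates above the hit cutoff set in the earlier primary screen, cut at about 8% in these data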
# MOR-DOR barr ag: activates mu-delta opioid heterodimer, MC4R agonist counter-screen | shares compounds with MC4R barr agon | U2OS PathHunter beta-arrestin, beta-gal luminescence; percent of deltorphin B response, DMSO zero | AID 602194 | activation, % at 9.2 µM | 5.8% of 2,400 active;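 active means mean activation across replicates exceeds the hit threshold derived in the earlier primary screen, cut at about 18% in these data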;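 further: 100% = deltorphin B at 0.9 µM final and 0% = DMSO alone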
# * = called active by the depositor; / = no result shown.
SMILES,MC4R barr agon,NR2E3 ag-1,MC4R antagonist,NR1D1 modulator,NR2E3 ag-2,PG9 Ab binder,MC4R barr conf,MOR-DOR barr ag
COc1ccc2nc(Cl)c(/C=N/Nc3ccccn3)cc2c1,39*,0,2,0,-52,-1,1,5
Cc1c(Br)c([N+](=O)[O-])nn1CC(=O)Nc1ccccn1,-1,-1,6,-5,5,-2,/,/
COc1cccc(-c2cc(C(=O)Nc3ccc4c(c3)OCO4)no2)c1,16*,1,-7,-2,12,-1,3,10
CS(=O)(=O)N(Cc1ccc(Cl)cc1)c1ccc(C(=O)NCCC2=CCCCC2)cc1,13*,-3,7,-4,10,2,0,9
COc1cc(/C=N/NC(=O)Nc2cccc3nsnc23)cc(OC)c1OC,1,/,-1,6,-10,0,/,/
O=C(Nc1ccc(OCc2ccccc2)cc1)c1cccc([N+](=O)[O-])c1,10*,1,6,10,-25,-1,1,12
CC(C)CCNc1ncnc2c1nnn2Cc1ccccc1Cl,18*,1,1,1,8,4,4,5
CCCCCOC(=O)C1=C(C)Nc2ncnn2C1c1cccs1 (centres undefined),2,-2,5,3,34,0,/,/
CC1(C)CC(=O)C2=C(C1)NC(SCC(=O)Nc1ccccc1)=C(C#N)C21CCCCC1,2,0,3,4,-12,1,/,/
C=CCc1cccc(/C=N/NC(=O)CCCNc2ccc(C)cc2)c1O,16*,1,-1,4,-15,-3,0,3
CCn1c2ccccc2c2cc(C=Nn3c(-c4ccccc4C)n[nH]c3=S)ccc21,/,/,/,8,/,/,/,/
COC(=O)c1nn(-c2cccc(C)c2)c2nnc(Cc3ccc(C)cc3)c(=O)n12,0,-2,11,-4,-17,0,/,/
COCC(=O)Nc1ccc(S(=O)(=O)Nc2nccs2)cc1,-2,0,2,4,5,-1,/,/
CCOc1ccc(/C=N/NC(=O)c2cc3c(OC)cccc3[nH]2)cc1,11*,-3,-8,-5,-43,0,3,18*
COc1ccc(-c2nnn(CC(=O)NCc3ccc4c(c3)OCO4)n2)cc1OC,-5,4,8,8,13,-1,/,/
O=[N+]([O-])c1ccc(-n2cccn2)c(-c2nn[nH]n2)c1,-3,-1,8,-5,9,1,/,/
O=C(CCCn1c(SCC(=O)c2ccc(F)cc2)nc2ccccc2c1=O)NCc1ccccc1,24*,-1,12,-5,-15,0,2,13
COc1ccc(C(C)=O)cc1COC(=O)c1cc2ccccc2cc1O,11*,3,-16,13,-10,2,-1,6
CCCCCOC(=O)Nc1ccc(S(=O)(=O)Nc2cccc([N+](=O)[O-])c2)cc1,14*,-2,-3,-2,-19,-2,9.7*,7
COc1ccc(NC(=O)[C@@H]2CC=C[C@@H]3CCN(Cc4ccc(Cl)c(Cl)c4)C(=O)[C@@H]32)cc1,13*,1,4,6,25,1,11*,3
N#Cc1ccccc1NC(=O)CSc1nnc(-c2ccccc2O)n1-c1ccccc1,-2,1,10,-1,-35,1,/,/
CCc1ccc(N(CC(=O)NCc2ccco2)C(=O)CCC(=O)Nc2ccccn2)cc1,-1,3,6,1,-12,-2,/,/
Cn1ncc(Cl)c1C(=O)NC1CCCC1,0,-3,3,-1,-18,0,/,/
CC(SC(C)C(=O)NN=Cc1ccc(F)cc1)C(=O)NN=Cc1ccc(F)cc1 (centres undefined),-2,/,10,3,6,-1,/,/
Cc1nn(Cc2ccccc2)c(C)c1C(=O)NCCN1C(=O)S/C(=C\c2ccccc2)C1=O,11*,-4,1,1,-4,0,1,1
SMILES,MC4R barr agon,NR2E3 ag-1,MC4R antagonist,NR1D1 modulator,NR2E3 ag-2,PG9 Ab binder,MC4R barr conf,MOR-DOR barr ag
CC12CCC(C(=O)NC3CCCCC3)([C@H](Br)C1=O)C2(C)C (some centres undefined),1,-1,20,2,-14,-1,/,/
COc1cc(NC(=O)c2cccc(F)c2)ccc1NC(=O)c1cc2ccccc2o1,12*,-2,-5,-15,-21,1,5,9
CCCOc1ccc(C2NC(=O)CCC2[N+](=O)[O-])cc1 (centres undefined),-2,2,3,0,-6,-2,/,/
CC(/C=C1\SC(=S)N(CCC(=O)Nc2ccc(O)cc2)C1=O)=C\c1ccccc1,22*,0,3,1,-11,-1,13*,6
C=CCc1cccc2cc(C(=O)N3CCOCC3)c(=O)oc12,0,4,-1,5,11,-3,/,/
Cc1ccc(/C=C2\SC(=S)N(CCC(=O)NNS(=O)(=O)c3ccccc3)C2=O)cc1,47*,-23,14,1,19,/,1,6
CCCCN(CC)c1nc(-c2ccncc2)nc2ccccc12,0,-1,1,9,-11,2,/,/
O=C(Nc1cc(Cl)ccc1Cl)c1ccc(-c2ccccc2)cc1,9.8*,-7,-7,1,-51,-2,5,9
COC(=O)c1ccc(NC(=O)C(=O)N2CCN(C(=S)Nc3ccccc3OC)CC2)cc1,-2,-2,9,3,-39,-2,/,/
CCN(CC)CCOc1ccc2c(c1)C(=NO)c1cc(OCCN(CC)CC)ccc1-2,-1,-2,-9,1,-9,0,/,/
CCCCCc1ccc(OCCCC[n+]2ccccc2)c(CCCCC)c1,10*,-1,16,/,-5,/,8.3*,2
CCOC(=O)c1ccc(NC(=O)Nc2cccc(C)n2)cc1,2,0,16,-6,-3,-2,/,/
C/C(=N\NC(=S)NCCc1ccccc1)c1ccc(C#N)cc1,4,1,-2,4,20,0,/,/
CC(C)(CO)NS(=O)(=O)c1ccc2c(c1)oc(=O)c1cc(S(=O)(=O)NC(C)(C)CO)ccc12,1,1,-1,4,-26,0,/,/
O=C(COC(=O)c1ccc2ccccc2n1)Nc1ncc(C(F)(F)F)cc1Cl,-1,-3,16,5,16,1,/,/

# Screens as filed in PubChem BioAssay.
